Assay outcomes as filed in PubChem BioAssay.
Rows were chosen to be rich in hits. Some 5% of all compounds tested hit in one or more screens of this group.
Beta cell apopt: beta cell apoptosis inhibition; INS-1E cytokine-induced death, ATP luminescence, 48 h; percent of positive-control rescue, neutral wells zero; hit rate 0.8% among 300,000; protection from apoptosis, % (test concentration not listed);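 active = Every replicate reaches about 75%, or at least half do and their mean reaches it too, limit read from the data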;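 also: 0% = cytokine-treated negative control wells and 100% = positive control rescue; higher means more ATP so stronger rescue from cytokine killing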
Mdm2-MdmX inh: disrupts the human Mdm2-MdmX interaction | SaOS-2 split-luciferase Mdm2/MdmX complementation, luminescence | inhibition, % at 8 µM | hit rate 3% among 330,000 | AID 485346;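 active = inhibition of at least 50% at 8 µM in the primary screen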
T cruzi inh: T. cruzi replication inhibition | T. cruzi beta-gal in NIH3T3, luminescence, 90 h | inhibition, % (no concentration beside the values) | hit rate 1.4% among 300,000 | AID 1885;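 active = mean inhibition across valid replicates above about 55%, limit read from the data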;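 also: signal also drops with host cell toxicity which is not excluded here; 0% = plate median of DMSO wells and 100% = zero luminescence signal; higher percent means less beta-gal luminescence so fewer parasites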
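assay system = mouse NIH/3T3 fibroblasts infected with β-gal-expressing T. cruzi Tulahuen C4 | input = 5,000 NIH/3T3 host cells per well | buffer or medium = DMEM plus 2% FBS | timing = 3 h host attachment, then at least 90 h co-culture | measured by = GalScreen luminescence, 60 min | evaluation = luminescence reflecting intracellular parasite burden, expressed as percent inhibition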
XBP1 UPR activ: adaptive UPR (XBP1) activation. CHO-XBP1 luciferase reporter, IRE1-XBP1 UPR activation, luminescence; percent of tunicamycin response, DMSO as zero. activation, % at 20 µM. hit rate 0.33% among 330,000;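 active = versus positive control, 20 µM dose yields 30% or more activation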;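 also: 100% = tunicamycin at 10 µg/mL and 0% = DMSO only wells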
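Signal: luciferase luminescence; Assay system: CHO-XBP1 luciferase reporter cells; Amount: one thousand reporter cells per well; Dosing: 20 µM single concentration, DMSO 1%; Benchmarks: high control tunicamycin 10 µg/mL final, low control DMSO vehicle only; Schedule: 6 h compound exposure at 37 °C, 5% CO2; Evaluation: percent activation relative to tunicamycin reference.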
CHOP UPR activ: activators of apoptotic arm of unfolded protein response (CHOP); AID 449763; CHO-CHOP luciferase reporter, UPR activation, luminescence; percent of tunicamycin response over DMSO baseline; activation, % at 10 µM; hit rate 0.34% among 330,000;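 active = at 10 µM dose, activation of 40% or more, normalized to positive control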;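 also: 100% = tunicamycin at 10 µg/mL and 0% = DMSO alone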
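Test system: CHO-CHOP cells, stable luciferase reporter of PERK-eIF2a-CHOP signalling | Quantity: 500 CHO-CHOP cells per well | Buffer or medium: F12 plus 10% serum | Compound dosing: 10 µM single point, 0.5% DMSO | Schedule: 6 h compound treatment, 37 °C | Signal: Luciferase luminescence | Control set: Tunicamycin high control, DMSO low control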
CSC inhib: cancer stem cell inhibition; inhibition, % at 7.5 µM; AID 2717; cancer stem cell-like cells viability, luminescence; hit rate 1.1% among 300,000; in the data active = inhibition above about 75%; tested in HMLE shEcad cells
Mdm2-MdmX conf: human Mdm2/MdmX binding inhibition, confirmed. shares compounds with Mdm2-MdmX inh. luminescent assay. inhibition, % at 8 µM. hit rate 55% among 10,000; in the data active = inhibition above about 40%
FLuc counter: inhibits full-length luciferase, flagging false Mdm2/MdmX hits | shares compounds with Mdm2-MdmX inh | SaOS-2 full-length luciferase counterscreen, luminescence | inhibition, % at 8 µM | AID 504607 | hit rate 77% among 6,200;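 active = mean inhibition at 8 µM reaching about 37%, which flags the compound as non-specific, limit read from the data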;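 also: p53-null SaOS-2 cells with luciferase driven by a doxycycline-inducible promoter; compound on cells about two nights before reading with doxycycline added after day one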
* = called active by the depositor; · = not tested or not shown.

SMILES	Beta cell apopt	Mdm2-MdmX inh	T cruzi inh	XBP1 UPR activ	CHOP UPR activ	CSC inhib	Mdm2-MdmX conf	FLuc counter
C/C(=C\c1ccc(N)cc1)c1nc2ccccc2[nH]1	-1	-64	-2	1	6	2	·	·
Cc1cc2nc(NCCCO)n(CC(=O)c3cc(C(C)(C)C)c(O)c(C(C)(C)C)c3)c2cc1C	98*	98*	·	9	3	75*	64*	41*
CC(NC(=O)Cc1ccccc1)c1cc2c(cc1Br)OCCCO2 (stereo not drawn)	2	30	21	-2	-1	-7	·	·
CSc1nsc(N/N=C/c2ccc3c(c2)OCO3)c1C#N	26	-129	-9	4	7	4	·	·
COc1ccccc1NS(=O)(=O)c1cccc(NC(=O)Nc2ccccc2)c1	2	25	13	-5	1	3	·	·
COc1ccccc1NS(=O)(=O)c1cc(-c2cnc(C3CC3)o2)ccc1C	7	53*	-96	-3	0	-7	46*	56*
Cc1ccc(-n2cc(-c3ccccc3)c3c(N4CCN(C)CC4)ncnc32)cc1	-6	37	21	3	3	44	·	·
Cn1cc(CN2CCN(Cc3ccccc3)C(CCO)C2)c(-c2ccccc2)n1 (stereo not drawn)	-3	11	4	-3	0	-7	·	·
Cc1ccc(C(=O)Nc2cnc3ccccc3c2)cc1	3	82*	-16	-6	-10	20	-2	·
CCN1CCN(c2cc(C(C)(C)C)nc3c(-c4ccccc4)c(C)nn23)CC1	64	54*	50	2	5	140*	53*	67*
Cc1ccccc1/C(N)=N/OC(=O)c1ccc(F)cc1	·	65*	12	-5	3	-12	-3	·
COc1ccc(CN(C)C(=O)c2cc(-c3ccccc3)nc3ccc(C)cc23)c(OC)c1OC	5	65*	25	-2	10	38	31	·
Cc1cc(C(=O)N2CC=C(c3ccccc3)CC2)c2ccccc2n1	11	55*	-8	-2	1	53	74*	65*
CCCOc1ccc(C(=O)NNC(=S)NC(=O)c2cccs2)cc1	41	60*	21	2	-1	49	37	·
Cn1cc(C(=O)NCc2ccc(Cl)cc2)c(=O)c2cc(S(=O)(=O)N3CCOCC3)ccc21	2	20	12	-3	2	18	·	·
CCc1ccc(/C=N/NC(=O)c2cc(-c3ccncc3)nc3ccccc23)s1	·	52*	-22	19	-1	2	62*	80*
COCCN1CCN(c2cc(-c3ccccc3)nc3cc(-c4cccc(F)c4)nn23)CC1	68	51*	30	0	6	22	23	·
Cc1nn(C(C)C)c(C)c1CN1CCC(C(=O)Nc2cccc(-c3cccc(F)c3)c2)CC1	5	78*	55*	0	0	30	52*	62*
COc1ccc(/C=N/NC(=O)c2ccoc2C)cc1COc1c(C)cccc1C	54	76*	11	9	18	70	32	·
CCCCn1c(=N)n(CC(=O)c2ccc([N+](=O)[O-])cc2)c2ccccc21	4	55*	3	3	0	-9	16	·
O=C1NC(=S)N/C1=C/c1cc2c(cc1[N+](=O)[O-])OCO2	-9	55*	-18	-4	2	7	29	·
COc1ccc(Cc2nnc(Nc3c(C)cccc3C)o2)cc1OC	·	9	0	-1	0	2	·	·
CC(=O)c1c(C)[nH]c(C(=O)OCc2ccccc2)c1C	-13	6	7	4	3	3	·	·
c1ccc(-c2noc(-c3ccc4c(c3)OCO4)n2)nc1	74	83*	-4	-9	-10	95*	86*	29
CCOC(=O)c1[nH]c2ccc(OC)cc2c1NC(=S)N1CCN(c2cccc(Cl)c2)CC1	·	50*	19	9	4	·	21	·
SMILES	Beta cell apopt	Mdm2-MdmX inh	T cruzi inh	XBP1 UPR activ	CHOP UPR activ	CSC inhib	Mdm2-MdmX conf	FLuc counter
CC(=O)c1ccc(NC(=O)c2cc(CC(C)C)nc3ccccc23)cc1	0	58*	6	-4	3	-3	66*	34
CC(=O)C1=C(C)NC(SCc2cccc([N+](=O)[O-])c2)=C(C#N)C1c1ccco1 (stereo not drawn)	0	-16	13	3	-1	18	·	·
COc1ccc(CCNC(=O)CCSc2nc(-c3ccco3)cc(C(F)(F)F)n2)cc1OC	0	17	15	-2	-2	-6	·	·
O=C(COc1ccc(Br)cc1)N1CCOCC1	-9	13	6	-1	0	-13	·	·
Cc1cc(SCc2ccccc2Cl)nc(=O)[nH]1	·	10	-1	-2	-3	-26	·	·
COc1cc([N+](=O)[O-])cc(/C=N/NC(=O)c2cncc(Br)c2)c1O	-3	30	-7	4	9	3	·	·
CN1C(=O)c2cccc(NC(=O)C3CCCCC3)c2C1=O	-4	-6	-9	-1	0	4	·	·
Cc1nc2ccccn2c1C(=O)NC1CCCc2ccccc21 (stereo not drawn)	41	20	9	-4	-2	-2	·	·
O=C(COC(=O)c1ccc(S(=O)(=O)N2CCCCC2)cc1)Nc1ccccc1	3	-32	·	0	0	·	·	·
CC(C)Nc1nnc(SCC(=O)Nc2sccc2C#N)s1	-2	-30	·	0	3	6	·	·
CC(C)(C)n1nnnc1C(c1cccnc1)N(Cc1ccccc1)Cc1ccco1 (stereo not drawn)	-3	-3	14	4	-1	7	·	·
Cn1nnnc1N=N/C(=N/Nc1ccccc1)c1ccccc1	126*	86*	27	5	6	70	85*	49*
CC(NC(=O)C(=O)N1CCOCC1)C(c1cccs1)N1CCN(c2ccccc2)CC1 (stereo not drawn)	7	22	-7	0	-3	-1	·	·
COc1cccc(-n2c(SCC(=O)N3CCOCC3)nc3c([nH]c4ccccc43)c2=O)c1	-3	65*	20	4	-1	-9	13	·
CC(=O)c1ccc(N2CCN(C(=O)/C=C/c3ccc4ccccc4n3)CC2)cc1	-3	69*	28	1	7	27	52*	66*
CCOC(=O)C(Cc1ccc(NC(=O)/C(=C/c2ccc(OC(C)=O)cc2)NC(C)=O)cc1)N1C(=O)c2ccccc2C1=O (stereo not drawn)	-2	18	2	3	3	-6	·	·
